# According to ChEMBL document CHEMBL4138193, “Novel indole and triazole based hybrid molecules exhibit potent anti-adipogenic and antidyslipidemic activity by activating Wnt3a/β-catenin pathway” (Eur J Med Chem, 2018):
# The source made the active and inactive calls. The rule behind the calls is not given here.
# Assays:
# Syrian golden hamster [1] = assay: Induction of reverse cholestrol transport in high fat diet-induced dyslipidemia Syrian Golden hamster model assessed as increase in ABCA1 mRNA expression in eWAT at 100 mg/kg, po administered for 1 week by qRT-PCR analysis; format: functional, organism-based; conditions: Mesocricetus auratus
# Syrian golden hamster [2] = assay: Induction of reverse cholestrol transport in high fat diet-induced dyslipidemia Syrian Golden hamster model assessed as increase in LXR1alpha mRNA expression in liver at 100 mg/kg, po administered for 1 week by qRT-PCR analysis; format: functional, organism-based; conditions: Mesocricetus auratus
# Syrian golden hamster [3] = assay: Induction of reverse cholestrol transport in high fat diet-induced dyslipidemia Syrian Golden hamster model assessed as increase in LCAT mRNA expression in liver at 100 mg/kg, po administered for 1 week by qRT-PCR analysis; format: functional, organism-based; conditions: Mesocricetus auratus
# Syrian golden hamster [4] = assay: Anti-dyslipidemic activity in high fat diet-induced dyslipidemia Syrian Golden hamster model assessed as decrease in serum AST levels at 100 mg/kg, po administered for 1 week followed by overnight fasting post last dose by clinical bio-analyzer analysis; format: functional, organism-based; conditions: Mesocricetus auratus
# Summary of the method: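 Male Syrian golden hamsters (8–10 wk, 100–120 g), 4 per group, given 45% kcal HFD for 4 days, then 100 mg/kg p.o. in 0.5% NaCMC daily for one week alongside HFD. Blood taken from retro-orbital plexus after overnight fast. TG, HDL, LDL, ALT, AST measured on a clinical bio-analyzer and NEFA by kit. Mean ± SEM, one-way ANOVA with Bonferroni.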
# Syrian golden hamster [5] = assay: Induction of reverse cholestrol transport in high fat diet-induced dyslipidemia Syrian Golden hamster model assessed as reduction in adipocyte hypertrophy at 100 mg/kg, po administered for 1 week by H and E staining based assay; format: functional, organism-based; conditions: Mesocricetus auratus
# Summary of the method: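 Male Syrian Golden hamsters on 45% kCal HFD, dosed 100 mg/kg p.o. in 0.5% NaCMC for one week, 4 per group. Food intake and body weight recorded daily. At the end, animals were saline-perfused and liver and eWAT were excised and weighed. Paraffin sections stained with H&E and imaged at 20x.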
# Mus musculus [6] = species: Mus musculus; assay: Activation of Wnt3a/beta-catenin in mouse 3T3L1 cells assessed as down-regulation of cyclinD expression at 20 uM after 16 to 24 hrs by Western blot analysis; format: cell-based
# Summary of the method: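 3T3-L1 cells given MDI differentiation media (0.5 mM IBMX, 5 µg/ml insulin, 250 nM dexamethasone) with or without 20 µM compound. Proteins isolated at 16 and 24 h and probed by Western blot for CDK2, CDK4, CDK6, cyclin D1 and D3. Densitometry normalized to actin, n=3, mean ± SD, Student t test.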
# Mus musculus [7] = species: Mus musculus; assay: Activation of Wnt3a/beta-catenin in mouse 3T3L1 cells assessed as down-regulation of AP2 mRNA expression at 20 uM by qRT-PCR analysis; format: cell-based
# Summary of the method: (§1)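 3T3-L1 cells differentiated with IBMX/dexamethasone/insulin media with or without 20 µM compound over the differentiation period. RNA extracted with TRIZOL, 500 ng reverse-transcribed to cDNA, then quantitative real-time PCR. Three independent experiments run in triplicate, mean ± SD, one-way ANOVA with Bonferroni posttest.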
# Mus musculus [8] = species: Mus musculus; assay: Activation of Wnt3a/beta-catenin in mouse 3T3L1 cells assessed as down-regulation of C/EBPalpha mRNA expression at 20 uM by qRT-PCR analysis; format: cell-based; summary of the method: as §1
# Mus musculus [9] = species: Mus musculus; assay: Activation of Wnt3a/beta-catenin in mouse 3T3L1 cells assessed as down-regulation of FAS expression at 20 uM after 2 to 6 days in presence of FH353 by Western blot analysis; format: cell-based
# Syrian golden hamster [10] = assay: Anti-dyslipidemic activity in high fat diet-induced dyslipidemia Syrian Golden hamster model assessed as reduction in serum total cholesterol levels at 100 mg/kg, po administered for 1 week followed by overnight fasting post last dose by clinical bio-analyzer analysis; format: functional, organism-based; conditions: Mesocricetus auratus
# Summary of the method: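 Male Syrian Golden hamsters (8-10 weeks, 100-120 g), 4 per group, given 45% kCal high fat diet for 4 days, then HFD plus oral dosing in 0.5% w/v NaCMC for one week. After an overnight fast, blood was taken from the retro-orbital plexus under anesthesia and serum was analysed on a clinical bio-analyzer. Mean ± SEM; one-way ANOVA with Bonferroni post-test.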
# Mus musculus [11] = species: Mus musculus; assay: Activation of Wnt3a/beta-catenin in mouse 3T3L1 cells assessed as down-regulation of cyclinD1 expression at 20 uM after 16 to 24 hrs in presence of FH353 by Western blot analysis; format: cell-based
# Summary of the method: (§2)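 Confluent 3T3-L1 cells given differentiation media (IBMX/insulin/dexamethasone) with 20 µM compound, with or without the β-catenin/TCF inhibitor FH353 (10 µM). Proteins isolated at 16 and 24 h and Western blotted after SDS-PAGE and nitrocellulose transfer. Blocking in 5% milk/TBS-T, primary antibody overnight at 4 °C, chemiluminescent detection, β-actin control, three independent experiments.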
# 3T3-L1 [12] = assay: Induction of Wnt5b mRNA expression in mouse 3T3L1 cells at 20 uM by qRT-PCR analysis; format: functional, cell-based
# Summary of the method: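 3T3-L1 cells induced with MDI differentiation medium with or without 20 µM. RNA isolated with TRIzol and 500 ng reverse-transcribed to cDNA for real-time PCR. n=3 with triplicates, mean ± SD; one-way ANOVA with Bonferroni post-test.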
# 3T3-L1 [13] = assay: Anti-adipogenic activity in mouse 3T3L1 pre-adipocytes in differentiation media assessed as reduction in lipid accumulation at 20 uM after 20 mins in presence of beta-catenin/TCF complex inhibitor FH353 by Oil Red O staining based microscopic method; format: functional, cell-based
# Summary of the method: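 3T3-L1 adipocytes given 20 µM compound with or without 10 µM FH353 in differentiation media, then Oil red O stained. Imaged at 20x and 40x, representative of three independent experiments.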
# Syrian golden hamster [14] = assay: Induction of reverse cholestrol transport in high fat diet-induced dyslipidemia Syrian Golden hamster model assessed as increase in PPARalpha mRNA expression in liver at 100 mg/kg, po administered for 1 week by qRT-PCR analysis; format: functional, organism-based; conditions: Mesocricetus auratus
# Mus musculus [15] = species: Mus musculus; assay: Activation of Wnt3a/beta-catenin in differentiated mouse 3T3L1 cells assessed as down-regulation of PPARgamma mRNA expression at 20 uM by qRT-PCR analysis; summary of the method: as §1
# Syrian golden hamster [16] = assay: Induction of reverse cholestrol transport in high fat diet-induced dyslipidemia Syrian Golden hamster model assessed as increase in ABCG8 mRNA expression in eWAT at 100 mg/kg, po administered for 1 week by qRT-PCR analysis; format: functional, organism-based; conditions: Mesocricetus auratus
# C3H 10T1/2 = assay: Anti-adipogenic activity in mouse differentiated C3H10T1/2 cells assessed as reduction in lipid accumulation at 5 to 20 uM after 20 mins by Oil Red O absorbance method; format: functional, cell-based
# Summary of the method: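 C3H10T1/2 or human MSC differentiated with IBMX/insulin/dexamethasone media containing 5, 10 or 20 µM compound. Cells stained with Oil red O (0.36% in 60% isopropanol, 20 min), dye extracted with isopropanol, absorbance read at 492 nm. n=3, mean ± SD, Student t test against MDI group.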
# Syrian golden hamster [17] = assay: Induction of reverse cholestrol transport in high fat diet-induced dyslipidemia Syrian Golden hamster model assessed as increase in SCARB1 mRNA expression in liver at 100 mg/kg, po administered for 1 week by qRT-PCR analysis; format: functional, organism-based; conditions: Mesocricetus auratus
# Mus musculus [18] = species: Mus musculus; assay: Activation of Wnt3a/beta-catenin in mouse 3T3L1 cells assessed as induction of TCF1 expression at 20 uM after 16 to 24 hrs in presence of beta-catenin/TCF complex inhibitor FH353 by Western blot analysis; format: cell-based; summary of the method: as §2
compound,measurement,setting,value
Cc1ccc(S(=O)(=O)N(Cc2cn(Cc3cccc(F)c3F)nn2)Cc2cn(S(=O)(=O)c3ccc(C)cc3)c3ccccc23)cc1,Activity,Syrian golden hamster [1],Active
same,Activity,Syrian golden hamster [2],Active
same,Activity,Syrian golden hamster [3],Active
same,Activity,Syrian golden hamster [4],Active
same,Activity,Syrian golden hamster [5],Active
same,Activity,Mus musculus [6],Active
same,Activity,Mus musculus [7],Active
same,Activity,Mus musculus [8],Active
same,Activity,Mus musculus [9],inactive
same,Activity,Syrian golden hamster [10],Active
same,Activity,Mus musculus [11],inactive
same,Activity,3T3-L1 [12],inactive
same,Activity,3T3-L1 [13],inactive
same,Activity,Syrian golden hamster [14],Active
same,Activity,Mus musculus [15],Active
same,Activity,Syrian golden hamster [16],Active
same,Activity,C3H 10T1/2,Active
same,Activity,Syrian golden hamster [17],Active
same,Activity,Mus musculus [18],inactive
